Experimental data taken from ChEMBL document CHEMBL2321690, “New betulinic acid derivatives for bevirimat-resistant human immunodeficiency virus type-1” (J Med Chem, 2013).

What was measured:
MT4 = assay: Cytotoxicity against human MT4 cells for 4 days; format: cell-based; conditions: mt4, 96 h
Method in brief: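 MT4 cells cultured with various compound concentrations for 4 days. Viability read by a CytoTox-Glo luminescent cytotoxicity assay. CC50 is the concentration reducing viable cells by 50%.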

[1] = system: Human immunodeficiency virus 1; assay: Antiviral activity against 0.001 MOI wild type Human immunodeficiency virus 1 NL4-3 infected in human MT4 cells assessed as inhibition of viral replication measured 4 days post infection by ELISA; format: functional, organism-based; conditions: Human immunodeficiency virus 1, NL4-3, MT4, 96 h
Method in brief: (§1)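 Mutations introduced into pNL4-3 by site-directed mutagenesis. MT4 cells infected with wild-type NL4-3 or resistant variant at 0.001 TCID50/cell in presence of graded compound concentrations. Supernatant p24 measured by ELISA on day 4 post-infection. IC50 is the concentration reducing p24 by 50%, reported as mean ± SD with the number of tests given per value.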

[2] = system: Human immunodeficiency virus 1; assay: Antiviral activity against 0.001 MOI bevirimat-resistant Human immunodeficiency virus 1 NL4-3 harboring gag V370A mutant infected in human MT4 cells assessed as inhibition of viral replication measured 4 days post infection by ELISA; format: functional, organism-based; conditions: Human immunodeficiency virus 1, NL4-3, MT4, 96 h; method in brief: as §1

Compound | CC50 (MT4) | IC50 [1] | IC50 [2]
C=C(C)[C@@H]1CC[C@]2(C(=O)NCCCCCCCC(=O)N[C@@H](CCC(N)=O)C(=O)OC)CC[C@]3(C)[C@H](CC[C@@H]4[C@@]5(C)CC[C@H](OC(=O)CC(C)(C)C(=O)O)C(C)(C)[C@@H]5CC[C@]43C)[C@@H]12 | > 10000 nM | 50 nM | > 5000 nM
C=C(C)[C@@H]1CC[C@]2(C(=O)NCCCCCCCNC(=O)[C@H](C)NC(=O)OC(C)(C)C)CC[C@]3(C)[C@H](CC[C@@H]4[C@@]5(C)CC[C@H](OC(=O)CC(C)(C)C(=O)O)C(C)(C)[C@@H]5CC[C@]43C)[C@@H]12 | 7900 nM | 10 nM | 370 nM
C=C(C)[C@@H]1CC[C@]2(C(=O)NCCCCCCCCNC(=O)[C@H](C)NC(=O)OC(C)(C)C)CC[C@]3(C)[C@H](CC[C@@H]4[C@@]5(C)CC[C@H](OC(=O)CC(C)(C)C(=O)O)C(C)(C)[C@@H]5CC[C@]43C)[C@@H]12 | > 10000 nM | 20 nM | 920 nM
C=C(C)[C@@H]1CC[C@]2(C(=O)N3CCN(CCCCC(=O)O)CC3)CC[C@]3(C)[C@H](CC[C@@H]4[C@@]5(C)CC[C@H](OC(=O)CC(C)(C)C(=O)O)C(C)(C)[C@@H]5CC[C@]43C)[C@@H]12 | > 10000 nM | 6 nM | > 3300 nM
C=C(C)[C@@H]1CC[C@]2(C(=O)NCCCCCCC(=O)N[C@@H](CCC(N)=O)C(=O)OC)CC[C@]3(C)[C@H](CC[C@@H]4[C@@]5(C)CC[C@H](OC(=O)CC(C)(C)C(=O)O)C(C)(C)[C@@H]5CC[C@]43C)[C@@H]12 | > 10000 nM | 50 nM | 2460 nM
C=C(C)[C@@H]1CC[C@]2(C(=O)NCCCCCCCCC(=O)N[C@@H](CCC(=O)OC)C(=O)OC)CC[C@]3(C)[C@H](CC[C@@H]4[C@@]5(C)CC[C@H](OC(=O)CC(C)(C)C(=O)O)C(C)(C)[C@@H]5CC[C@]43C)[C@@H]12 | > 10000 nM | 180 nM | 2160 nM
C=C(C)[C@@H]1CC[C@]2(C(=O)NCCCCCCCCNC(=O)[C@H](CCC#N)NC(=O)OC(C)(C)C)CC[C@]3(C)[C@H](CC[C@@H]4[C@@]5(C)CC[C@H](OC(=O)CC(C)(C)C(=O)O)C(C)(C)[C@@H]5CC[C@]43C)[C@@H]12 | > 10000 nM | 30 nM | 330 nM
C=C(C)[C@@H]1CC[C@]2(C(=O)NCCCCCCCCNC(=O)[C@@H]3CCCN3C(=O)OC(C)(C)C)CC[C@]3(C)[C@H](CC[C@@H]4[C@@]5(C)CC[C@H](OC(=O)CC(C)(C)C(=O)O)C(C)(C)[C@@H]5CC[C@]43C)[C@@H]12 | > 10000 nM | 40 nM | 950 nM
C=C(C)[C@@H]1CC[C@]2(C(=O)NCCCCCCCCC(=O)N(C)CC#N)CC[C@]3(C)[C@H](CC[C@@H]4[C@@]5(C)CC[C@H](OC(=O)CC(C)(C)C(=O)O)C(C)(C)[C@@H]5CC[C@]43C)[C@@H]12 | > 10000 nM | 40 nM | 2080 nM
C=C(C)[C@@H]1CC[C@]2(C(=O)NCCCCCCCCCNC(=O)CNC(=O)OC(C)(C)C)CC[C@]3(C)[C@H](CC[C@@H]4[C@@]5(C)CC[C@H](OC(=O)CC(C)(C)C(=O)O)C(C)(C)[C@@H]5CC[C@]43C)[C@@H]12 | > 10000 nM | 20 nM | 1040 nM
C=C(C)[C@@H]1CC[C@]2(C(=O)NCCCCCCCCNC(=O)[C@@H](NC(=O)OC(C)(C)C)C(C)C)CC[C@]3(C)[C@H](CC[C@@H]4[C@@]5(C)CC[C@H](OC(=O)CC(C)(C)C(=O)O)C(C)(C)[C@@H]5CC[C@]43C)[C@@H]12 | > 10000 nM | 150 nM | 330 nM
C=C(C)[C@@H]1CC[C@]2(C(=O)NCCCCCCCCNC(=O)[C@H](CCC(N)=O)NC(=O)OC(C)(C)C)CC[C@]3(C)[C@H](CC[C@@H]4[C@@]5(C)CC[C@H](OC(=O)CC(C)(C)C(=O)O)C(C)(C)[C@@H]5CC[C@]43C)[C@@H]12 | > 10000 nM | 30 nM | 360 nM
C=C(C)[C@@H]1CC[C@]2(C(=O)NCCCCCCCCCNC(=O)[C@H](C)NC(=O)OC(C)(C)C)CC[C@]3(C)[C@H](CC[C@@H]4[C@@]5(C)CC[C@H](OC(=O)CC(C)(C)C(=O)O)C(C)(C)[C@@H]5CC[C@]43C)[C@@H]12 | > 10000 nM | 50 nM | 1580 nM
C=C(C)[C@@H]1CC[C@]2(C(=O)NCCCCCCCCCNC(=O)[C@H](CC(N)=O)NC(=O)OC(C)(C)C)CC[C@]3(C)[C@H](CC[C@@H]4[C@@]5(C)CC[C@H](OC(=O)CC(C)(C)C(=O)O)C(C)(C)[C@@H]5CC[C@]43C)[C@@H]12 | 8300 nM | 40 nM | 340 nM
C=C(C)[C@@H]1CC[C@]2(C(=O)NCCCCCCCCC(=O)NCC#N)CC[C@]3(C)[C@H](CC[C@@H]4[C@@]5(C)CC[C@H](OC(=O)CC(C)(C)C(=O)O)C(C)(C)[C@@H]5CC[C@]43C)[C@@H]12 | 6490 nM | 30 nM | 460 nM
C=C(C)[C@@H]1CC[C@]2(C(=O)NCCCCCCCCC(=O)NCCC#N)CC[C@]3(C)[C@H](CC[C@@H]4[C@@]5(C)CC[C@H](OC(=O)CC(C)(C)C(=O)O)C(C)(C)[C@@H]5CC[C@]43C)[C@@H]12 | > 10000 nM | 150 nM | 330 nM
C=C(C)[C@@H]1CC[C@]2(C(=O)NCCCCCCCCC(=O)N[C@@H](C)C(=O)OC)CC[C@]3(C)[C@H](CC[C@@H]4[C@@]5(C)CC[C@H](OC(=O)CC(C)(C)C(=O)O)C(C)(C)[C@@H]5CC[C@]43C)[C@@H]12 | > 10000 nM | 10 nM | 420 nM
C=C(C)[C@@H]1CC[C@]2(C(=O)NCCCCCCCCC(=O)N[C@@H](Cc3ccccc3)C(=O)OC)CC[C@]3(C)[C@H](CC[C@@H]4[C@@]5(C)CC[C@H](OC(=O)CC(C)(C)C(=O)O)C(C)(C)[C@@H]5CC[C@]43C)[C@@H]12 | > 10000 nM | 70 nM | 1290 nM
C=C(C)[C@@H]1CC[C@]2(C(=O)NCCCCCCCCC(=O)N[C@@H](CCC(N)=O)C(=O)OC(C)(C)C)CC[C@]3(C)[C@H](CC[C@@H]4[C@@]5(C)CC[C@H](OC(=O)CC(C)(C)C(=O)O)C(C)(C)[C@@H]5CC[C@]43C)[C@@H]12 | > 10000 nM | 10 nM | 810 nM
C=C(C)[C@@H]1CC[C@]2(C(=O)NCCCCCCCCC(=O)NCC(=O)OC)CC[C@]3(C)[C@H](CC[C@@H]4[C@@]5(C)CC[C@H](OC(=O)CC(C)(C)C(=O)O)C(C)(C)[C@@H]5CC[C@]43C)[C@@H]12 | > 10000 nM | 10 nM | 1510 nM
C=C(C)[C@@H]1CC[C@]2(C(=O)NCCCCCCCCC(=O)N3CCC[C@H]3C(=O)OC)CC[C@]3(C)[C@H](CC[C@@H]4[C@@]5(C)CC[C@H](OC(=O)CC(C)(C)C(=O)O)C(C)(C)[C@@H]5CC[C@]43C)[C@@H]12 | > 10000 nM | 100 nM | 880 nM
C=C(C)[C@@H]1CC[C@]2(C(=O)NCCCCCCCCCNC(=O)[C@H](CCC(N)=O)NC(=O)OC(C)(C)C)CC[C@]3(C)[C@H](CC[C@@H]4[C@@]5(C)CC[C@H](OC(=O)CC(C)(C)C(=O)O)C(C)(C)[C@@H]5CC[C@]43C)[C@@H]12 | > 10000 nM | 20 nM | 1200 nM
C=C(C)[C@@H]1CC[C@]2(C(=O)NCCCCCCCCC(=O)N[C@@H](CCC(N)=O)C(=O)OCc3ccccc3)CC[C@]3(C)[C@H](CC[C@@H]4[C@@]5(C)CC[C@H](OC(=O)CC(C)(C)C(=O)O)C(C)(C)[C@@H]5CC[C@]43C)[C@@H]12 | > 10000 nM | 40 nM | 2540 nM
C=C(C)[C@@H]1CC[C@]2(C(=O)NCCCCCCCCC(=O)N[C@H](C(=O)OC)[C@@H](C)CC)CC[C@]3(C)[C@H](CC[C@@H]4[C@@]5(C)CC[C@H](OC(=O)CC(C)(C)C(=O)O)C(C)(C)[C@@H]5CC[C@]43C)[C@@H]12 | > 10000 nM | 40 nM | 2780 nM
C=C(C)[C@@H]1CC[C@]2(C(=O)NCCCCCCCCC(=O)NCC(=O)O)CC[C@]3(C)[C@H](CC[C@@H]4[C@@]5(C)CC[C@H](OC(=O)CC(C)(C)C(=O)O)C(C)(C)[C@@H]5CC[C@]43C)[C@@H]12 | > 10000 nM | 40 nM | 480 nM
C=C(C)[C@@H]1CC[C@]2(C(=O)NCCCCCCCCCC(=O)N[C@@H](CCC(N)=O)C(=O)OC)CC[C@]3(C)[C@H](CC[C@@H]4[C@@]5(C)CC[C@H](OC(=O)CC(C)(C)C(=O)O)C(C)(C)[C@@H]5CC[C@]43C)[C@@H]12 | > 10000 nM | 100 nM | 700 nM
C=C(C)[C@@H]1CC[C@]2(C(=O)NCCCCCCCCC(=O)N[C@H](C(=O)OC)C(C)C)CC[C@]3(C)[C@H](CC[C@@H]4[C@@]5(C)CC[C@H](OC(=O)CC(C)(C)C(=O)O)C(C)(C)[C@@H]5CC[C@]43C)[C@@H]12 | > 10000 nM | 10 nM | 1240 nM
C=C(C)[C@@H]1CC[C@]2(C(=O)NCCCCCCCNC(=O)[C@H](CCC(N)=O)NC(=O)OC(C)(C)C)CC[C@]3(C)[C@H](CC[C@@H]4[C@@]5(C)CC[C@H](OC(=O)CC(C)(C)C(=O)O)C(C)(C)[C@@H]5CC[C@]43C)[C@@H]12 | > 10000 nM | 10 nM | 2600 nM
